Experimental data: ChEMBL document CHEMBL1131445, “Evaluation of dynamic polar molecular surface area as predictor of drug absorption: comparison with other computational and experimental predictors” (J Med Chem, 1998)

What was measured:
[1] = Dissociation constant of the compound; assay type: physicochemical
[2] = Distribution coefficient measured in Octanol/buffer (0.15 M KCl); assay type: physicochemical
How it was run: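 Dual-phase titration at 25 °C: 1–2 mg sample plus 1.0 mL n-octanol in 10–15 mL water with 0.15 M KCl. Acidified to pH 2 (0.5 M HCl), then titrated with 0.5 M KOH to pH 11 under nitrogen. log P came from the pKa–pKa' shift via nonlinear regression of difference curves; log D refers to pH 7.4.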

Homo sapiens = species on record: Homo sapiens; experiment: Mono layer permeability of human intestinal Caco-2 cells; assay type: ADME, cell-based
How it was run: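 Caco-2 cells at passage 93–105, seeded on polycarbonate filter inserts (0.45 μm pores) and grown 22–32 days. Drug at 1–2 mM final in HBSS with 25 mM Hepes, pH 7.4, added donor side; 37 °C, low and high stirring. Receiver sampled every 4–40 min for HPLC, under sink conditions. Pc derived from Papp across stirring rates, free of the aqueous boundary layer.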

SMILES | pKa [1] | logD [2] | Pc (Homo sapiens)
CCC(=O)Nc1ccc(OCC(O)CNC(C)C)cc1 (configuration not stated) | 9.5 | -1.08 | 6.03 ×10⁻⁶ cm/s
O=C(NCCNCC(O)COc1ccc(CCOCCOCC2CC2)cc1)N1CCC(O)CC1 (configuration not stated) | 8.5 | -0.1 | 0.104 ×10⁻⁶ cm/s
CC(C)NCC(O)COc1ccc(NC=O)cc1 (configuration not stated) | 9.5 | -1.56 | 3.75 ×10⁻⁶ cm/s
C=CCc1ccccc1OCC(O)CNC(C)C (configuration not stated) [ALPRENOLOL] |  | 0.85 | 242 ×10⁻⁶ cm/s
COCCc1ccc(OCC(O)CNC(C)C)cc1 (configuration not stated) [METOPROLOL] |  | -0.42 | 91.9 ×10⁻⁶ cm/s
C=CCOc1ccccc1OCC(O)CNC(C)C (configuration not stated) [OXPRENOLOL] | 9.5 | 0.08 | 119.6 ×10⁻⁶ cm/s
CC(C)NCC(O)COc1cccc2[nH]ccc12 (configuration not stated) [PINDOLOL] | 9.7 | -0.55 | 54.7 ×10⁻⁶ cm/s
CC(=O)Nc1ccc(OCC(O)CNC(C)C)cc1 (configuration not stated) [PRACTOLOL] | 9.5 | -1.31 | 3.46 ×10⁻⁶ cm/s
